# Results pooled from the literature.
# pEC50, pKd, pKi: −log10 of the molar value.
# MTNR1B: Melatonin receptor type 1B (MTNR1B, Homo sapiens, UniProt P49286)
SMILES,target,test,setting,measurement,result
Nc1nc(NCc2ccc(Oc3ccccc3)cc2)nc(-c2c(F)cccc2CO)n1,MTNR1B,"cell-free assay, radioligand",,pKi,5.96
CCC(=O)NC1Cc2ccccc2C(c2ccccc2)C1 (centres unmarked),MTNR1B,"GTPγS binding, agonist, radiometric",cell membranes,pEC50,8.80
C=C1CC[C@@H]2[C@](C)(CO)[C@H](O)CC[C@@]2(C)[C@@H]1C/C=C1/C(=O)OC[C@H]1O,"UDP-glucuronosyltransferase 2B7 (UGT2B7, Homo sapiens, UniProt P16662)","enzyme activity, inhibitor",pH 7.4,pKi,5.24
COc1ccc(-c2nsc(NC(=O)[C@@H]3C[C@H]3C)c2C)cc1,"Metabotropic glutamate receptor 7 (GRM7, Homo sapiens, UniProt Q14831)","calcium signal, agonist",,pEC50,< 4.78
Cc1cc2nc3c(=O)[nH]c(=O)nc-3n(C[C@H](O)[C@H](O)[C@H](O)COP(=O)(O)OP(=O)(O)OC[C@H]3O[C@@H](n4cnc5c(N)ncnc54)[C@H](O)[C@@H]3O)c2cc1C,"Transformer-2 protein homolog beta (Homo sapiens, UniProt P62995)",binding,lysate,pKd,7.44
COc1ccc2c(c1)C(=O)C1(Cc3ccccc3C1)O2,"Peptidyl-prolyl cis-trans isomerase NIMA-interacting 1 (PIN1, Homo sapiens, UniProt Q13526)","enzyme activity, inhibitor",,pKi,4.00
COc1ccc(Br)c(CNc2cccnc2)c1,MTNR1B,cell-free assay,,pKi,8.16
Cc1cc(Nc2cc3ncccc3c(N[C@@H]3C[C@H]4CC[C@@H](C3)N4CCC#N)n2)n[nH]1,"Death-associated protein kinase 1 (DAPK1, Homo sapiens, UniProt P53355)","binding, competition with immobilised ligand",,pKd,7.02
COc1cc(I)c2[nH]cc(CCNC(C)=O)c2c1,MTNR1B,"β-arrestin recruitment, agonist",,pEC50,7.22
CCCCN1CCC(COC(=O)c2ccc(N)c(OCF)c2)CC1,"5-hydroxytryptamine receptor 1B (HTR1B, Homo sapiens, UniProt P28222)","cell-free assay, radioligand",,pKi,< 5.00
O=C(NCCc1cccc2ccccc12)C1CCC1,MTNR1B,"ligand displacement, radioligand",cell membranes,pKi,~7.00
C=CC(=O)Nc1cccc(CN2C(=O)N(c3c(Cl)c(OC)cc(OC)c3Cl)Cc3cnc(NCCCCN(CC)CC)nc32)c1,"Mitogen-activated protein kinase 7 (MAPK7, Homo sapiens, UniProt Q13164)","binding, competition with immobilised ligand",,pKd,6.80
CC(=O)NCCc1c(Cc2ccccc2)[nH]c2ccccc12,MTNR1B,"cAMP, antagonist, TR-FRET",,Kb,~100 nM
CC1(C)[C@@H](O)CC[C@]2(C)[C@H]3C(=O)C=C4[C@@H]5C[C@@](C)(C(=O)O)CC[C@]5(C)CC[C@@]4(C)[C@]3(C)CC[C@@H]12,"Peroxiredoxin-1 (PRDX1, Homo sapiens, UniProt Q06830)","binding, SPR",,pKd,4.60
